Type in all cases: functional
Assay [1] has as its system Aspergillus fumigatus. The experiment in a line: In vitro antifungal activity against Aspergillus fumigatus. The note with it: Aspergillus fumigatus; read-out: MIC. Summed up:
(§1)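 Broth microdilution MIC in Sabouraud's glucose broth; final inocula 1 × 10^5 cells/mL (yeast) or 1 × 10^5 conidia/mL (mold and dermatophyte).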

For assay [2], the system named is Candida albicans. As to the kind of experiment: In vitro antifungal activity against Candida albicans. The note with it: Candida albicans; read-out: MIC. The method, boiled down:
as §1

Assay [3] has as its system Candida albicans. The experiment in a line: Minimum effective concentration for inhibition of pseudomycelium formation in Candida albicans. The note with it: Candida albicans; read-out: MEC. The method, boiled down:
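C. albicans KE-2 (clinical isolate) at a final 1 × 10^6 yeast cells/mL in EMEM with 20% calf serum; compounds diluted by the same microtiter system as for MICs. After incubation, wells were Giemsa-stained (5% in phosphate buffer) and read by microscope. MEC is the lowest concentration preventing typical pseudomycelium formation.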

In assay [4] the test system is Mus musculus. The experiment in a line: Ratio of in vivo number of survivors / total infected. More on the design: reference not given here.
Assay [5] deals with Trichophyton benhamiae. As to the kind of experiment: In vitro antifungal activity against Trichophyton asteroides. The note with it: Trichophyton benhamiae; read-out: MIC. Summed up:
as §1

≈ marks a conversion by molar mass, not a printed value. Where only a bound is given, the exact number is not on record here.

The term MIC denotes the lowest concentration found to suppress growth.

For the molecule `Cc1ccccc1C(=O)C(O)(Cn1cncn1)c1ccccc1C` (stereo not given), the figures for the MIC in assay [1], in assay [2] and in assay [5] were above 100 µg/mL, above 100 µg/mL and 3.1 µg/mL (≈ 9.65 µM), respectively. Also, the minimal effective concentration in assay [3] worked out at 5 µg/mL. The No. of survivors in assay [4] is reported as 0.
Regarding `CC(C)[C@H]1OCO[C@]1(Cn1cncn1)c1ccc(Cl)cc1`, the results for the MIC in assay [1], in assay [2] and in assay [5] were 100 µg/mL (≈ 325 µM), above 100 µg/mL and 0.2 µg/mL (≈ 0.65 µM), respectively. Also, the minimal effective concentration in assay [3] turned out to be 0.04 µg/mL. Further, the No. of survivors in assay [4] amounted to 7.
`OC(c1ccc(Cl)cc1Cl)C(O)(Cn1ccnc1)c1ccc(Cl)cc1Cl` (stereo not given): the minimal inhibitory concentration (MIC) is 100 µg/mL (≈ 231 µM) in assay [1], 50 µg/mL (≈ 116 µM) in assay [2] and 0.1 µg/mL (≈ 0.231 µM) in assay [5]. Besides, in assay [3], the minimal effective concentration came to 1.25 µg/mL. Besides, the No. of survivors in assay [4] was 3.
As for `O=C(c1ccc(Cl)cc1)C(O)(Cn1cncn1)C1CCCCC1` (stereo not given), the minimal inhibitory concentration (MIC) in assay [1] is 50 µg/mL (≈ 150 µM); in assay [2], above 100 µg/mL; in assay [5] it was 0.8 µg/mL (≈ 2.4 µM). For the same molecule, the minimal effective concentration in assay [3] was found to be 0.08 µg/mL. The No. of survivors in assay [4] is recorded as 0.
Consider `CCCC(=O)C(O)(Cn1cncn1)c1ccc(Cl)cc1` (stereo not given), for which the MIC stood at 12.5 µg/mL (≈ 42.6 µM) in assay [1], 100 µg/mL (≈ 340 µM) in assay [2] and 0.1 µg/mL (≈ 0.34 µM) in assay [5]. Also, the minimal effective concentration in assay [3] came out at 0.08 µg/mL. Moreover, the No. of survivors in assay [4] stood at 0.
For the molecule `O=C1O[C@H](c2ccc(Cl)cc2Cl)[C@@](Cn2cncn2)(c2ccc(Cl)cc2Cl)O1`, the MIC in assay [1] was above 100 µg/mL; in assay [2] it was above 100 µg/mL; in assay [5] it was 0.1 µg/mL (≈ 0.218 µM). Also, the minimal effective concentration in assay [3] was found to be 0.16 µg/mL. In assay [4], the No. of survivors stood at 0.
On to `O=C(c1ccc(F)cc1)C(O)(Cn1cncn1)c1ccc(Cl)cc1Cl` (stereo not given), for which the minimal inhibitory concentration (MIC) was above 100 µg/mL in assay [1], above 100 µg/mL in assay [2] and 0.1 µg/mL (≈ 0.263 µM) in assay [5]. In addition, the minimal effective concentration in assay [3] worked out at 1.25 µg/mL. For the same molecule, the No. of survivors in assay [4] was determined as 2.
For the molecule `CCCC(O)(c1ccc(F)cc1)C(O)(Cn1cncn1)c1ccc(Cl)cc1` (stereo not given), the MIC in assay [1] was above 100 µg/mL; in assay [2], above 100 µg/mL; in assay [5] it was 0.2 µg/mL (≈ 0.513 µM). The minimal effective concentration in assay [3] was found to be 0.31 µg/mL. In assay [4], the No. of survivors is recorded as 7.
With `CCCCC(O)(Cn1cncn1)C(=O)c1ccc(Cl)cc1` (stereo not given), the MIC in assay [1] is 100 µg/mL (≈ 325 µM); in assay [2] it was 100 µg/mL (≈ 325 µM); in assay [5], 0.2 µg/mL (≈ 0.65 µM). The minimal effective concentration in assay [3] stood at 0.31 µg/mL. In addition, the No. of survivors in assay [4] turned out to be 2.
With `O=C(c1ccccc1)C(O)(Cn1cncn1)c1ccc(Cl)cc1Cl` (stereo not given), the MIC in assay [1] was above 100 µg/mL; in assay [2], above 100 µg/mL; in assay [5], 0.1 µg/mL (≈ 0.276 µM). Also, the minimal effective concentration in assay [3] came to 1.25 µg/mL. In addition, the No. of survivors in assay [4] turned out to be 7.
Consider `O=C(c1ccccc1Cl)C(O)(Cn1cncn1)c1ccccc1Cl` (stereo not given), for which the figures for the MIC in assay [1], in assay [2] and in assay [5] were 50 µg/mL (≈ 138 µM), 50 µg/mL (≈ 138 µM) and 0.1 µg/mL (≈ 0.276 µM), respectively. Further, in assay [3], the minimal effective concentration came out at 0.08 µg/mL. The No. of survivors in assay [4] was 2.
Turning to `O=C(c1ccc(Cl)cc1Cl)C(O)(Cn1ccnc1)c1ccc(Cl)cc1` (stereo not given), the minimal inhibitory concentration (MIC) in assay [1] was found to be 25 µg/mL (≈ 63.2 µM); in assay [2], 25 µg/mL (≈ 63.2 µM); in assay [5], 0.1 µg/mL (≈ 0.253 µM). Also, in assay [3], the minimal effective concentration was 2.5 µg/mL. The No. of survivors in assay [4] is on record as 0.
With `O=C(c1ccccc1Cl)C(O)(Cn1ccnc1)c1ccccc1Cl` (stereo not given), the MIC in assay [1] is above 100 µg/mL; in assay [2] it was above 100 µg/mL; in assay [5], 0.1 µg/mL (≈ 0.277 µM). Also, the minimal effective concentration in assay [3] amounted to 2.5 µg/mL. In addition, the No. of survivors in assay [4] is listed as 2.
On to `CC(C)CC(=O)C(O)(Cn1cncn1)c1ccc(Cl)cc1Cl` (stereo not given), for which the minimum inhibitory concentration (MIC) was found to be 100 µg/mL (≈ 292 µM) in assay [1], 100 µg/mL (≈ 292 µM) in assay [2] and 0.1 µg/mL (≈ 0.292 µM) in assay [5]. Also, the minimal effective concentration in assay [3] came to 0.02 µg/mL. The No. of survivors in assay [4] worked out at 0.
For `CC(C)(C)C(=O)C(O)(Cn1cncn1)c1ccc(Cl)cc1Cl` (stereo not given), the minimum inhibitory concentration (MIC) is above 100 µg/mL in assay [1], above 100 µg/mL in assay [2] and 0.1 µg/mL (≈ 0.292 µM) in assay [5]. In addition, in assay [3], the minimal effective concentration turned out to be 0.04 µg/mL. Also, the No. of survivors in assay [4] amounted to 7.
As to `O=C(c1ccccc1Cl)C(O)(Cn1cncn1)c1ccc(F)cc1` (stereo not given), the minimal inhibitory concentration (MIC) in assay [1] is above 100 µg/mL; in assay [2], 100 µg/mL (≈ 289 µM); in assay [5], 0.4 µg/mL (≈ 1.16 µM). Besides, the minimal effective concentration in assay [3] was determined as 10 µg/mL. In assay [4], the No. of survivors turned out to be 0.
For `CCCC(=O)C(O)(Cn1cncn1)c1ccc(Cl)cc1Cl` (stereo not given), the MIC in assay [1] came out at 50 µg/mL (≈ 152 µM); in assay [2] it was 50 µg/mL (≈ 152 µM); in assay [5], 0.1 µg/mL (≈ 0.305 µM). The minimal effective concentration in assay [3] was determined as 0.04 µg/mL. Further, the No. of survivors in assay [4] amounted to 4.
In the case of `CCCCC(=O)C(O)(Cn1ccnc1)c1ccc(Cl)cc1Cl` (stereo not given), the values for the minimum inhibitory concentration (MIC) in assay [1], in assay [2] and in assay [5] were above 100 µg/mL, above 100 µg/mL and 0.1 µg/mL (≈ 0.293 µM), respectively. Also, in assay [3], the minimal effective concentration is 0.04 µg/mL. The No. of survivors in assay [4] was found to be 0.

The values above are taken from ChEMBL document CHEMBL1123760, “Synthesis and oral antifungal activity of novel azolylpropanolones and related compounds” (1987).
